ChEMBL document CHEMBL3864121, “Development of ebsulfur analogues as potent antibacterials against methicillin-resistant Staphylococcus aureus” (Bioorg Med Chem, 2016)
In brackets after ≈: the same amount, converted by molar mass. Activity calls are given as the source filed them. No cut-off for these calls is given here.

What was measured:
Escherichia coli = test: Antibacterial activity against Escherichia coli MC1061 measured after overnight incubation by broth double-dilution method; format: functional
Method in brief: (§1)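 MIC by broth double-dilution in liquid Mueller-Hinton medium. Values are reported in µg/mL.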

Staphylococcus aureus [1] = test: Antibacterial activity against methicillin-resistant Staphylococcus aureus G1 measured after overnight incubation by broth double-dilution method; format: functional; method in brief: as §1
Staphylococcus aureus [2] = test: Antibacterial activity against methicillin-resistant Staphylococcus aureus G12 measured after overnight incubation by broth double-dilution method; format: functional; method in brief: as §1
[3] = system: Staphylococcus epidermidis; test: Antibacterial activity against Staphylococcus epidermidis ATCC 12228 measured after overnight incubation by broth double-dilution method; format: functional
Method in brief: (§2)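 MIC by broth double-dilution in Mueller-Hinton medium. Re-testing at the time-kill inoculum used 1×10^6 CFU/mL.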

Staphylococcus aureus [4] = test: Antibiofilm activity against methicillin-sensitive Staphylococcus aureus ATCC 6538 assessed as reduction of biofilm at […] ug/ml measured after 24 hrs by crystal violet staining based method relative to untreated control; format: functional; design: scale not given: the % may be the effect or the level left
Staphylococcus aureus [5] = test: Antibacterial activity against methicillin-resistant Staphylococcus aureus BRS3 measured after overnight incubation by broth double-dilution method; format: functional; method in brief: as §1
Staphylococcus aureus [6] = test: Antibacterial activity against methicillin-resistant Staphylococcus aureus ATCC 33591 measured after overnight incubation by broth double-dilution method; format: functional; method in brief: as §1
Listeria monocytogenes = test: Antibacterial activity against Listeria monocytogenes ATCC 19115 measured after overnight incubation by broth double-dilution method; format: functional; method in brief: as §2
Staphylococcus aureus [7] = test: Bacteriostatic activity against methicillin-resistant Staphylococcus aureus S22 at 0.5 times MIC measured up to 3 to 6 hrs by time kill analysis; format: functional
Staphylococcus aureus [8] = test: Antibiofilm activity against methicillin-sensitive Staphylococcus aureus ATCC 6538 assessed as reduction in biofilm mass at 2 ug/ml measured after 24 hrs by crystal violet staining based method relative to control; format: functional; design: scale not given: the % may be the effect or the level left
Enterococcus faecalis [9] = test: Antibacterial activity against Enterococcus faecalis ATCC 29212 measured after overnight incubation by broth double-dilution method; format: functional; method in brief: as §2
Enterococcus = test: Antibacterial activity against Vancomycin-resistant Enterococcus measured after overnight incubation by broth double-dilution method; format: functional; method in brief: as §1
Staphylococcus aureus [10] = test: Antibacterial activity against methicillin-resistant Staphylococcus aureus NRS4 measured after overnight incubation by broth double-dilution method; format: functional; method in brief: as §1
Staphylococcus aureus [11] = test: Antibacterial activity against methicillin-sensitive Staphylococcus aureus ATCC 25923 measured after overnight incubation by broth double-dilution method; format: functional; method in brief: as §1
Staphylococcus aureus [12] = test: Antibacterial activity against methicillin-resistant Staphylococcus aureus C19 measured after overnight incubation by broth double-dilution method; format: functional; method in brief: as §1
Staphylococcus aureus [13] = test: Antibacterial activity against methicillin-resistant Staphylococcus aureus USA300 measured after overnight incubation by broth double-dilution method; format: functional; method in brief: as §1
Staphylococcus aureus [14] = test: Antibacterial activity against methicillin-resistant Staphylococcus aureus C16 measured after overnight incubation by broth double-dilution method; format: functional; method in brief: as §1
Staphylococcus aureus [15] = test: Antibacterial activity against methicillin-resistant Staphylococcus aureus S22 measured after overnight incubation by broth double-dilution method; format: functional; method in brief: as §1
Staphylococcus aureus [16] = test: Bactericidal activity against methicillin-resistant Staphylococcus aureus S22 at 4 times MIC measured after 24 hrs by time kill analysis; format: functional
Klebsiella pneumoniae = test: Antibacterial activity against Klebsiella pneumoniae ATCC 27736 measured after overnight incubation by broth double-dilution method; format: functional; method in brief: as §1
Acinetobacter baumannii = test: Antibacterial activity against Acinetobacter baumannii ATCC 19606 measured after overnight incubation by broth double-dilution method; format: functional; method in brief: as §2
Staphylococcus aureus [17] = test: Antibacterial activity against methicillin-resistant Staphylococcus aureus S17 measured after overnight incubation by broth double-dilution method; format: functional; method in brief: as §1
Staphylococcus aureus [18] = test: Antibacterial activity against methicillin-resistant Staphylococcus aureus 1 measured after overnight incubation by broth double-dilution method; format: functional; method in brief: as §1
Staphylococcus aureus [19] = test: Antibacterial activity against methicillin-resistant Staphylococcus aureus C1 measured after overnight incubation by broth double-dilution method; format: functional; method in brief: as §1
Staphylococcus aureus [20] = test: Antibacterial activity against methicillin-resistant Staphylococcus aureus 2 measured after overnight incubation by broth double-dilution method; format: functional; method in brief: as §1
[21] = system: Mycolicibacterium smegmatis; test: Antibacterial activity against Mycobacterium smegmatis MC2-155 measured after overnight incubation by broth double-dilution method; format: functional; conditions: str. MC2 155; method in brief: as §1
Staphylococcus aureus [22] = test: Antibacterial activity against methicillin-resistant Staphylococcus aureus C7 measured after overnight incubation by broth double-dilution method; format: functional; method in brief: as §1
Staphylococcus aureus [23] = test: Antibacterial activity against methicillin-resistant Staphylococcus aureus USA600 measured after overnight incubation by broth double-dilution method; format: functional; method in brief: as §1
[24] = system: Staphylococcus epidermidis; test: Antibacterial activity against Staphylococcus epidermidis ATCC 35984 measured after overnight incubation by broth double-dilution method; format: functional; conditions: RP62A; method in brief: as §2
Staphylococcus aureus [25] = test: Antibacterial activity against methicillin-resistant Staphylococcus aureus NRS77 measured after overnight incubation by broth double-dilution method; format: functional; method in brief: as §1
[26] = Cytotoxicity against mouse RBCs assessed as hemolysis up to […] measured after 1 hr; format: toxicity, Erythrocyte; conditions: mouse red blood cells, read-out: Activity
Staphylococcus aureus [27] = test: Antibacterial activity against methicillin-resistant Staphylococcus aureus G14 measured after overnight incubation by broth double-dilution method; format: functional; method in brief: as §1
Staphylococcus aureus [28] = test: Bacteriostatic activity against methicillin-resistant Staphylococcus aureus S22 at MIC measured up to 3 to 6 hrs by time kill analysis; format: functional
Pseudomonas aeruginosa = test: Antibacterial activity against Pseudomonas aeruginosa ATCC 27853 measured after overnight incubation by broth double-dilution method; format: functional; method in brief: as §2
Staphylococcus aureus [29] = test: Antibacterial activity against methicillin-resistant Staphylococcus aureus G6 measured after overnight incubation by broth double-dilution method; format: functional; method in brief: as §1
Staphylococcus aureus [30] = test: Antibacterial activity against methicillin-sensitive Staphylococcus aureus ATCC 6538 measured after overnight incubation by broth double-dilution method; format: functional; method in brief: as §1
Salmonella enterica = test: Antibacterial activity against Salmonella enterica ATCC 14028 measured after overnight incubation by broth double-dilution method; format: functional; method in brief: as §2
Staphylococcus aureus [31] = test: Antibacterial activity against methicillin-resistant Staphylococcus aureus S14 measured after overnight incubation by broth double-dilution method; format: functional; method in brief: as §1
Staphylococcus aureus [32] = test: Antibacterial activity against methicillin-resistant Staphylococcus aureus C14 measured after overnight incubation by broth double-dilution method; format: functional; method in brief: as §1
Staphylococcus aureus [33] = test: Antibacterial activity against methicillin-resistant Staphylococcus aureus NRS51 measured after overnight incubation by broth double-dilution method; format: functional; method in brief: as §1
[34] = Cytotoxicity against HEK293 cells assessed as cell death up to 10 ug/ml measured after 24 hrs by resazurin dye-based fluorescence analysis relative to untreated control; format: toxicity; conditions: human, hek293, 24 h
Enterococcus faecalis [35] = test: Antibacterial activity against Enterococcus faecalis ATCC 49533 measured after overnight incubation by broth double-dilution method; format: functional; method in brief: as §2
Staphylococcus aureus [36] = test: Antibacterial activity against methicillin-resistant Staphylococcus aureus S22 using 1 10^6CFU/ml measured after overnight incubation by broth double-dilution method; format: functional
Staphylococcus aureus [37] = test: Antibacterial activity against methicillin-resistant Staphylococcus aureus USA200 measured after overnight incubation by broth double-dilution method; format: functional; method in brief: as §1
Staphylococcus aureus [38] = test: Antibacterial activity against methicillin-resistant Staphylococcus aureus C2 measured after overnight incubation by broth double-dilution method; format: functional; method in brief: as §1
Enterococcus faecium = test: Antibacterial activity against Enterococcus faecium BM4105-RF measured after overnight incubation by broth double-dilution method; format: functional; method in brief: as §1
Enterobacter cloacae = test: Antibacterial activity against Enterobacter cloacae ATCC 13047 measured after overnight incubation by broth double-dilution method; format: functional; conditions: subsp. cloacae ATCC 13047; method in brief: as §1
Staphylococcus aureus [39] = test: Antibacterial activity against methicillin-resistant Staphylococcus aureus S24 measured after overnight incubation by broth double-dilution method; format: functional; method in brief: as §1
Staphylococcus aureus [40] = test: Antibacterial activity against methicillin-sensitive Staphylococcus aureus ATCC 29213 measured after overnight incubation by broth double-dilution method; format: functional; method in brief: as §1
[41] = system: Staphylococcus epidermidis; test: Antibiofilm activity against Staphylococcus epidermidis ATCC 35984 assessed as reduction of biofilm at […] ug/ml measured after 24 hrs by crystal violet staining based method relative to control; format: functional, RP62A; design: scale not given: the % may be the effect or the level left
Staphylococcus aureus [42] = test: Antibacterial activity against methicillin-resistant Staphylococcus aureus USA100 measured after overnight incubation by broth double-dilution method; format: functional; method in brief: as §1

## O=c1c2ccccc2[se]n1-c1ccccc1 [EBSELEN]
Escherichia coli
  MIC: 7.8 µg/mL (≈ 28.4 µM)
Staphylococcus aureus [1]
  MIC: 2 µg/mL (≈ 7.29 µM)
Staphylococcus aureus [2]
  MIC: 1 µg/mL (≈ 3.65 µM)
[3]
  MIC: > 125 µg/mL
Staphylococcus aureus [4]
  Activity: 20%
Staphylococcus aureus [5]
  MIC: 7.8 µg/mL (≈ 28.4 µM)
Staphylococcus aureus [6]
  MIC: 0.5 µg/mL (≈ 1.82 µM)
Listeria monocytogenes
  MIC: 1 µg/mL (≈ 3.65 µM)
Staphylococcus aureus [7]
  Activity: Active
Staphylococcus aureus [8]
  Activity: 60%
Enterococcus faecalis [9]
  MIC: 0.5 µg/mL (≈ 1.82 µM)
Enterococcus
  MIC: 1 µg/mL (≈ 3.65 µM)
Staphylococcus aureus [10]
  MIC: 7.8 µg/mL (≈ 28.4 µM)
Staphylococcus aureus [11]
  MIC: 3.9 µg/mL (≈ 14.2 µM)
Staphylococcus aureus [12]
  MIC: 1 µg/mL (≈ 3.65 µM)
Staphylococcus aureus [13]
  MIC: 3.9 µg/mL (≈ 14.2 µM)
Staphylococcus aureus [14]
  MIC: 3.9 µg/mL (≈ 14.2 µM)
Staphylococcus aureus [15]
  MIC: 1 µg/mL (≈ 3.65 µM)
Staphylococcus aureus [16]
  Activity: Active
Klebsiella pneumoniae
  MIC: > 125 µg/mL
Acinetobacter baumannii
  MIC: 15.6 µg/mL (≈ 56.9 µM)
Staphylococcus aureus [17]
  MIC: 1 µg/mL (≈ 3.65 µM)
Staphylococcus aureus [18]
  MIC: ≤ 0.25 µg/mL
Staphylococcus aureus [19]
  MIC: 2 µg/mL (≈ 7.29 µM)
Staphylococcus aureus [20]
  MIC: 2 µg/mL (≈ 7.29 µM)
[21]
  MIC: 7.8 µg/mL (≈ 28.4 µM)
Staphylococcus aureus [22]
  MIC: 0.5 µg/mL (≈ 1.82 µM)
Staphylococcus aureus [23]
  MIC: 3.9 µg/mL (≈ 14.2 µM)
[24]
  MIC: 0.25 µg/mL (≈ 0.912 µM)
Staphylococcus aureus [25]
  MIC: 3.9 µg/mL (≈ 14.2 µM)
[26]
  hemolysis at 1 h: ≤ 20%
Staphylococcus aureus [27]
  MIC: 1 µg/mL (≈ 3.65 µM)
Staphylococcus aureus [28]
  Activity: Active
Pseudomonas aeruginosa
  MIC: > 125 µg/mL
Staphylococcus aureus [29]
  MIC: 1 µg/mL (≈ 3.65 µM)
Staphylococcus aureus [30]
  MIC: 2 µg/mL (≈ 7.29 µM)
Salmonella enterica
  MIC: > 125 µg/mL
Staphylococcus aureus [31]
  MIC: ≤ 0.25 µg/mL
Staphylococcus aureus [32]
  MIC: 2 µg/mL (≈ 7.29 µM)
Staphylococcus aureus [33]
  MIC: 1 µg/mL (≈ 3.65 µM)
[34]
  Activity: Non-Toxic
Enterococcus faecalis [35]
  MIC: ≤ 0.25 µg/mL
Staphylococcus aureus [36]
  Activity: Active
Staphylococcus aureus [37]
  MIC: 2 µg/mL (≈ 7.29 µM)
Staphylococcus aureus [38]
  MIC: 1 µg/mL (≈ 3.65 µM)
Enterococcus faecium
  MIC: 0.5 µg/mL (≈ 1.82 µM)
Enterobacter cloacae
  MIC: > 125 µg/mL
Staphylococcus aureus [39]
  MIC: 0.5 µg/mL (≈ 1.82 µM)
Staphylococcus aureus [40]
  MIC: 2 µg/mL (≈ 7.29 µM)
[41]
  Activity: 20%
Staphylococcus aureus [42]
  MIC: 2 µg/mL (≈ 7.29 µM)
